Data set [1] deals with Escherichia coli. Briefly: Antimicrobial activity against Escherichia coli ATCC 25922 assessed as inhibition of bacterial growth incubated for 18 hrs by broth microdilution method. The class given is functional. Put shortly:
(§1)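 Standard broth microdilution in MHB. Overnight culture (37 °C, 120 rpm) adjusted to OD600 0.07 and diluted 1000× to 3 × 10^5 CFU/mL. Peptides serially diluted in triplicate, 18 h at 37 °C with 120 rpm shaking. Growth read as OD600; MIC is the lowest concentration with no visible growth. Colistin served as control for Gram-negatives, vancomycin for S. aureus.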

Data set [2] relates to Escherichia coli. Kind of data set: Antimicrobial activity against Escherichia coli ATCC 25922 assessed as inhibition of bacterial growth incubated for 18 hrs in presence of 10% fetal bovine serum by broth microdilution method. Type of data set: functional, organism-based. Put shortly:
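E. coli broth microdilution in MHB containing 10% fetal bovine serum. Inoculum 3 × 10^5 CFU/mL, diluted from an OD600 0.07 suspension. Incubated 18 h at 37 °C with 120 rpm shaking, OD600 read, triplicates. Fold change in MIC calculated against control MIC.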

Data set [3] concerns Escherichia coli. Briefly: Antimicrobial activity against colistin/carbapenem resistant Escherichia coli clinical isolate R2 harboring mcr-1 and NDM-1 gene assessed as fold reduction in MIC incubated for 18 hrs by broth microdilution method. Type of data set: functional.
The test system of the next data set is Pseudomonas aeruginosa. Kind of data set: Antimicrobial activity against Pseudomonas aeruginosa ATCC 9027 assessed as inhibition of bacterial growth incubated for 18 hrs by broth microdilution method. The class given is functional. An outline of the steps:
as §1

The next data set deals with Erythrocyte. Kind of data set: Hemolytic activity in human RBC upto 128 uM incubated for 1 hr by absorbance based analysis. Type of data set: toxicity, cell-based. An outline of the steps: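 Washed human RBCs from healthy volunteers at 4% in PBS. Peptide at 4–128 μM, 37 °C for 1 h. Supernatant after 1000g, 10 min spin read at OD540. 1% Triton X-100 gave full lysis; % hemolysis derived and HC50 estimated.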

Data set [4] relates to Escherichia coli. Briefly: Antimicrobial activity against colistin resistant Escherichia coli clinical isolate R1 harboring mcr-1 gene assessed as fold reduction in MIC incubated for 18 hrs by broth microdilution method. The class given is functional.
Another data set has as its system Staphylococcus aureus. Kind of data set: Antimicrobial activity against Staphylococcus aureus ATCC 29737 assessed as inhibition of bacterial growth incubated for 18 hrs by broth microdilution method. The class given is functional, organism-based. An outline of the steps:
as §1

The subject of data set [5] is Escherichia coli. Briefly: Antimicrobial activity against Escherichia coli ATCC 25922 assessed as inhibition of bacterial growth compound pretreated for 1 hr with trypsin and measured after 18 hrs by broth microdilution method. The class given is functional, organism-based. An outline of the steps: (§2)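 Peptide incubated with trypsin at a 1:2000 trypsin/peptide molar ratio (e.g., 1 mM peptide with 0.5 μM trypsin), 37 °C, 1 h. Reaction stopped at 80 °C for 10 min, then serially diluted against E. coli in MHB broth microdilution. Inoculum 3 × 10^5 CFU/mL, 37 °C, 120 rpm, 18 h, read by OD600, triplicates. Fold change in MIC taken versus untreated control.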

In data set [6] the test system is Escherichia coli. Briefly: Antimicrobial activity against colistin/carbapenem resistant Escherichia coli clinical isolate R3 harboring NDM-7 and OXA-181 gene assessed as fold reduction in MIC incubated for 18 hrs by broth microdilution method. Type of data set: functional.
For data set [7], the system named is Escherichia coli. Briefly: Antimicrobial activity against colistin resistant Escherichia coli clinical isolate R1 harboring mcr-1 gene assessed as inhibition of bacterial growth incubated for 18 hrs by broth microdilution method. The class given is functional, organism-based. An outline of the steps: (§3)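 Overnight MHB culture (37 °C, 120 rpm) adjusted to OD600 0.07 (~10^8 CFU/mL), then diluted 1000× to 3 × 10^5 CFU/mL. Peptides serially diluted with the bacterial suspension in triplicate, shaken at 37 °C, 120 rpm for 18 h, then OD600 read. MIC is the lowest concentration with no visible growth. Colistin as positive control.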

The test system of data set [8] is Escherichia coli. Kind of data set: Antimicrobial activity against colistin/carbapenem resistant Escherichia coli clinical isolate R2 harboring mcr-1 and NDM-1 gene assessed as inhibition of bacterial growth incubated for 18 hrs by broth microdilution method. Type of data set: functional, organism-based. Put shortly: as §3
Data set [9] deals with Escherichia coli. Kind of data set: Antimicrobial activity against Escherichia coli ATCC 25922 assessed as fold increase in MIC compound pretreated for 1 hr with trypsin and measured after 18 hrs by broth microdilution method relative to control. Type of data set: functional. To be noted: trypsin pretreatment 1 hr; MIC measured after 18 hrs. Put shortly: as §2
Data set [10] can be described thus: Stability of compound assessed as trypsin (unknown origin) mediated compound degradation by measuring parent compound remaining measured after 1 hr by RP-HPLC analysis. Type of data set: ADME, protein assay. To be noted: human, read-out: Stability. An outline of the steps:
(§4)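 Peptide with trypsin at a 1:2000 trypsin/peptide molar ratio, 37 °C, sampled at 15, 30, 60 and 90 min. Reaction stopped with an equal volume of 50% acetonitrile/1% TFA. Analysed on C18 RP-HPLC with UV at 220 nm; intact peptide given as % of AUC.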

In a further data set the target is Trypsin (Homo sapiens, UniProt P07477+P07478+P35030). Kind of data set: Stability of compound assessed as trypsin (unknown origin) mediated compound degradation by measuring parent compound remaining measured after 1.5 hrs by RP-HPLC analysis. The class given is ADME, protein assay. An outline of the steps:
as §4

Data set [11] deals with Escherichia coli. Kind of data set: Antimicrobial activity against colistin/carbapenem resistant Escherichia coli clinical isolate R3 harboring NDM-7 and OXA-181 gene assessed as inhibition of bacterial growth incubated for 18 hrs by broth microdilution method. The class given is functional, organism-based.

SMILES strings stand for the structures. Converted amounts (≈) assume the structure as drawn. The source made the active and inactive calls. No cut-off for these calls is given here. Bounds are passed on as bounds.

As for `CC(C)C[C@@H]1NC(=O)[C@H](CCCCN)NC(=O)[C@@H]2CC/C=C/CC[C@H](NC(=O)[C@H](CCCCN)NC(=O)[C@H](CC(C)C)NC(=O)[C@H](CCCCN)NC(=O)[C@@H](N)CC/C=C/CC[C@@H](C(=O)O)NC(=O)[C@H](CCCCN)NC1=O)C(=O)N[C@@H](CCCCN)C(=O)N1CCC[C@@H]1C(=O)NCC(=O)N[C@@H](CCCCN)C(=O)N2`, the result with Escherichia coli [1], in the data set with Pseudomonas aeruginosa and in the data set on Staphylococcus aureus was inactive. Also, the outcome with Escherichia coli [2] and with Escherichia coli [5] was Active. Besides, the “fold change (FC)” value with Escherichia coli [3], in the data set with Escherichia coli [4] and with Escherichia coli [6] was 2 in each case. Moreover, the Activity result with Erythrocyte is given as “Non-Toxic”.

For the compound `CC(C)C[C@H](NC(=O)[C@H](CCCCN)NC(=O)[C@@H]1CC/C=C/CC[C@H](NC(=O)[C@H](CCCCN)NC(=O)[C@@H](N)CC(C)C)C(=O)N[C@@H](CCCCN)C(=O)N[C@@H](CC(C)C)C(=O)N[C@@H](CCCCN)C(=O)N2CCCC2C(=O)NCC(=O)N[C@@H](CCCCN)C(=O)N[C@@H](CC(C)C)C(=O)N[C@@H](CCCCN)C(=O)N1)C(=O)O` (single isomer, unassigned), the MIC in the data set on Escherichia coli [1] and in the data set with Pseudomonas aeruginosa was 8 µM (≈ 12.7 µg/mL) each time. Also, the result with Escherichia coli [7] and with Escherichia coli [8] was Active. Besides, the Activity result in the data set with Erythrocyte is recorded as “Non-Toxic”. Besides, in the data set on Staphylococcus aureus, the outcome was inactive. The “fold change (FC)” value in the data set on Escherichia coli [9] is “>=2”.

With `CC(C)C[C@H](NC(=O)[C@H](CCCCN)NC(=O)[C@@H]1CCC/C=C/CC[C@H](NC(=O)[C@H](CCCCN)NC(=O)[C@@H](N)CC(C)C)C(=O)N[C@@H](CCCCN)C(=O)N[C@@H](CC(C)C)C(=O)N[C@@H](CCCCN)C(=O)N2CCCC2C(=O)NCC(=O)N[C@@H](CCCCN)C(=O)N[C@@H](CC(C)C)C(=O)N[C@@H](CCCCN)C(=O)N1)C(=O)O` (single isomer, unassigned), the minimum inhibitory concentration (MIC) in the data set on Escherichia coli [1] and with Pseudomonas aeruginosa was 8 µM (≈ 12.8 µg/mL) throughout. Further, the Activity entry with Erythrocyte is recorded as “Non-Toxic”. For the same compound, the result with Staphylococcus aureus was inactive. For the same compound, the remaining at 1 h in [10] is less than 10%. Further, the “fold change (FC)” value in the data set with Escherichia coli [9] was “>=2”.

With `CC(C)C[C@@H]1NC(=O)[C@H](CCCCN)NC(=O)CNC(=O)[C@H]2CCCN2C(=O)[C@H](CCCCN)NC(=O)[C@H](CC(C)C)NC(=O)[C@H](CCCCN)NC(=O)[C@@H]2CC/C=C\CC[C@H](NC(=O)[C@H](CCCCN)NC1=O)C(=O)N[C@@H](CCCCN)C(=O)N[C@H](C(=O)O)CC/C=C\CC[C@H](N)C(=O)N[C@@H](CCCCN)C(=O)N2`, the result with Escherichia coli [1], with Pseudomonas aeruginosa and in the data set on Staphylococcus aureus was inactive. Further, the outcome in the data set with Escherichia coli [2] and in the data set on Escherichia coli [5] was Active. For the same compound, in the data set on Erythrocyte, the Activity result is “Non-Toxic”.

With `CC(C)C[C@@H]1NC(=O)[C@H](CCCCN)NC(=O)CNC(=O)[C@H]2CCCN2C(=O)[C@H](CCCCN)NC(=O)[C@H](CC(C)C)NC(=O)[C@H](CCCCN)NC(=O)[C@@H]2CC/C=C\CCC[C@H](NC(=O)[C@H](CCCCN)NC1=O)C(=O)N[C@@H](CCCCN)C(=O)N[C@H](C(=O)O)CC/C=C/CCC[C@H](N)C(=O)N[C@@H](CCCCN)C(=O)N2`, the result with Escherichia coli [1], in the data set on Pseudomonas aeruginosa and in the data set with Staphylococcus aureus was inactive. The result with Escherichia coli [2] and in the data set on Escherichia coli [5] was Active. In addition, the “fold change (FC)” value with Escherichia coli [3], in the data set on Escherichia coli [4] and with Escherichia coli [6] was 2 throughout. The Activity result in the data set with Erythrocyte was “Non-Toxic”. For the same compound, the Stability result at Trypsin (1.5 h) was “Unstable”.

In the case of `CC(C)C[C@@H]1NC(=O)[C@H](CCCCN)NC(=O)CNC(=O)C2CCCN2C(=O)[C@H](CCCCN)NC(=O)[C@H](CC(C)C)NC(=O)[C@H](CCCCN)NC(=O)[C@H](CC(C)C)NC(=O)[C@H](CCCCN)NC(=O)[C@@H](N)CC/C=C/CCC[C@@H](C(=O)O)NC(=O)[C@H](CCCCN)NC(=O)[C@H](CC(C)C)NC(=O)[C@H](CCCCN)NC1=O` (single isomer, unassigned), the minimum inhibitory concentration (MIC) in the data set on Escherichia coli [1] and with Pseudomonas aeruginosa was 8 µM (≈ 12.8 µg/mL) in each case. Moreover, the outcome in the data set with Escherichia coli [7], with Escherichia coli [11] and in the data set with Escherichia coli [8] was Active. Besides, the Activity entry with Erythrocyte is on record as “Non-Toxic”. Also, the outcome with Staphylococcus aureus was inactive. Also, in data set [10], the remaining at 1 h is less than 10%. Besides, in the data set with Escherichia coli [9], the “fold change (FC)” value is recorded as “>=2”.

As to `CC(C)C[C@H](NC(=O)[C@H](CCCCN)NC(=O)[C@H](CC(C)C)NC(=O)[C@H](CCCCN)NC(=O)[C@@H]1CC/C=C/CC[C@H](NC(=O)[C@H](CCCCN)NC(=O)[C@H](CC(C)C)NC(=O)[C@H](CCCCN)NC(=O)[C@@H](N)CC(C)C)C(=O)N[C@@H](CCCCN)C(=O)N2CCC[C@@H]2C(=O)NCC(=O)N[C@@H](CCCCN)C(=O)N1)C(=O)O`, the minimal inhibitory concentration (MIC) with Escherichia coli [1] and in the data set on Pseudomonas aeruginosa was 8 µM (≈ 12.7 µg/mL) each time. Also, the outcome in the data set on Escherichia coli [7], in the data set on Escherichia coli [2], in the data set with Escherichia coli [8] and in the data set with Escherichia coli [5] was Active. Moreover, the Activity entry in the data set with Erythrocyte was “Non-Toxic”. Further, in the data set with Staphylococcus aureus, the result was inactive. The remaining at 1.5 h on Trypsin (trypsin, read-out: Stability) is greater than 40%.

On to `CC(C)C[C@@H]1NC(=O)[C@H](CCCCN)NC(=O)[C@@H]2CCC/C=C\CC[C@H](NC(=O)[C@H](CCCCN)NC(=O)[C@H](CC(C)C)NC(=O)[C@H](CCCCN)NC(=O)[C@@H](N)CC/C=C/CCC[C@@H](C(=O)O)NC(=O)[C@H](CCCCN)NC1=O)C(=O)N[C@@H](CCCCN)C(=O)N1CCC[C@@H]1C(=O)NCC(=O)N[C@@H](CCCCN)C(=O)N2`, for which the outcome in the data set on Escherichia coli [1], with Pseudomonas aeruginosa and in the data set on Staphylococcus aureus was inactive. Besides, the result with Escherichia coli [2] and in the data set with Escherichia coli [5] was Active. Further, the “fold change (FC)” value in the data set with Escherichia coli [3], in the data set with Escherichia coli [4] and in the data set with Escherichia coli [6] was 2 throughout. In addition, in the data set on Erythrocyte, the Activity entry is “Non-Toxic”.

On to `CC(C)C[C@H](NC(=O)[C@H](CCCCN)NC(=O)[C@H](CC(C)C)NC(=O)[C@H](CCCCN)NC(=O)[C@@H]1CCC/C=C/CC[C@H](NC(=O)[C@H](CCCCN)NC(=O)[C@H](CC(C)C)NC(=O)[C@H](CCCCN)NC(=O)[C@@H](N)CC(C)C)C(=O)N[C@@H](CCCCN)C(=O)N2CCC[C@@H]2C(=O)NCC(=O)N[C@@H](CCCCN)C(=O)N1)C(=O)O`, for which the Activity result in the data set on Erythrocyte is reported as “Non-Toxic”. In addition, the outcome in the data set on Staphylococcus aureus was inactive. Moreover, the remaining at 1 h in [10] was less than 10%. The “fold change (FC)” value in the data set with Escherichia coli [9] is “>=2”.
